Compound activity deposited in PubChem by The Scripps Research Institute Molecular Screening Center.
Shown are actives, neighbours in structure and some others; about 4.2% of the full set was active somewhere.
OX1R antag-1: OX1R (human) antagonism; O43613; OX1R-expressing cells, FRET antagonist read-out; inhibition, % at 6.6 µM; hit rate 1.8% among 330,000; AID 485270; in the data active = inhibition mostly above about 38%, no sharp cut-off; inactive = mostly below about 40%;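 note: 0% = agonist challenge alone and 100% = reference antagonist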
Target sequence (O43613 whole entry, looked up): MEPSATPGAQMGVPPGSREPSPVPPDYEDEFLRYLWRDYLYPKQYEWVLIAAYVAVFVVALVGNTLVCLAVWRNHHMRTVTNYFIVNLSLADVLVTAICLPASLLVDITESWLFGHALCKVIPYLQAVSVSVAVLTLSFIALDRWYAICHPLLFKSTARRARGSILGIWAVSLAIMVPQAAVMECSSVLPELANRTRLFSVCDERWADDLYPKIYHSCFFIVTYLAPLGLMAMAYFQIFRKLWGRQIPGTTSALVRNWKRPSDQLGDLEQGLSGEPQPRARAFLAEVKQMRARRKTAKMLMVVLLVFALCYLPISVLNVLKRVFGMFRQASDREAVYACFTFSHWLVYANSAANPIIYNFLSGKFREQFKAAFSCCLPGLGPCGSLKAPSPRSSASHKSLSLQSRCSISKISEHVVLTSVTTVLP
TAAR1 antagonist: antagonists of human TAAR1 | Q96RJ0 | CHO RD-HGA16 TAAR1, Fluo-8 calcium fluorescence, antagonist | inhibition, % at 3 µM | hit rate 1.5% among 360,000 | AID 624466;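 active = inhibition above a per-plate cutoff, the mean inhibition of test compounds on that plate plus 3 SD, cut at about 49% in these data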;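 note: 0% = DMSO plus EC80 beta-PEA response and 100% = DMSO alone without agonist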
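Test system: RD-HGA16 CHO cells with stable hTAAR1 and Gα16 / Probe or stimulus: EC80 β-phenethylamine stimulus / Times: seeding 17-24 h prior, 75-min 37 °C, 30-min RT dye loading / Detection: Fluo-8 calcium-sensitive fluorescence / Read-out basis: % inhibition scaled between DMSO and EC80 PEA controls / Repeats: singlicate, one well per test compound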
GalR3 antagonist: blocks the human galanin receptor 3; HEK293 GalR3-CNG cAMP membrane potential fluorescence; galR3 body fused to GalR1 C-terminus; hit rate 0.44% among 360,000; inhibition, % at 3 µM; O60755;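 active = inhibition above the screen-wide average plus 3 SD, cut at about 13% in these data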;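 note: forskolin and galanin both at EC90 stimulate the cells; cAMP rise reported by CNG channel membrane potential dye signal; 0% = forskolin plus galanin with DMSO and 100% = forskolin alone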
Target sequence (O60755 1-299 limits assumed): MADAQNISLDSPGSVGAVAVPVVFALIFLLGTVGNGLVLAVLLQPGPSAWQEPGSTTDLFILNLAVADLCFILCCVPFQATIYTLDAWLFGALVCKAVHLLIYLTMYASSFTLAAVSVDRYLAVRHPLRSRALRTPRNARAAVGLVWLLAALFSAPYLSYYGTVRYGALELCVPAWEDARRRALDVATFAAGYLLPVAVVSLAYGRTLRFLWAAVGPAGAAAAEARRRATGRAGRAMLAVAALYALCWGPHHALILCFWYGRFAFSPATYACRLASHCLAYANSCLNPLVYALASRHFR
TAAR1 ag: human TAAR1 agonism; Q96RJ0; hit rate 0.99% among 360,000; CHO RD-HGA16 TAAR1, Fluo-8 calcium fluorescence; vehicle wells 0%, saturating PEA agonist 100%; AID 624467; activation, % at 3 µM;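 active = activation above the mean activation of all test compounds in the run plus 3 SD, cut at about 38% in these data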
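test system = CHO RD-HGA16 cells carrying human TAAR1 plus Gα16 | schedule = 17-24 h seeding, 75 min 37 °C dye, 30 min RT | compound dosing = 3 µM single concentration | control set = DMSO and PEA EC100 | replicates = n 1 | signal = Fluo-8 fluorescence, 5 s baseline then 140 s kinetic read | measure = percent activation vs PEA EC100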
OX1R antag-2: blocks the human orexin 1 receptor. O43613. CHO/OX1R cells, Fluo-8 calcium fluorescence, orexin A. inhibition, % at 5 µM. hit rate 0.43% among 330,000;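 active = inhibition above its plate's threshold, mean inhibition of all tested compounds on the plate plus 3 SD, cut at about 37% in these data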;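 note: 0% = orexin A challenge wells and 100% = SB-334867-A antagonist wells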
CHO parental Ca: counter-screen for OX1R antagonists: effect in parental CHO cells; parental CHO-K1, ATP-induced calcium, Fluo-8 fluorescence; inhibition, % at 5.6 µM; hit rate 0.63% among 330,000; AID 463079;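 active = inhibition above that plate's mean sample inhibition plus 3 SD, cut at about 26% in these data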;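 note: 0% = ATP-challenged DMSO wells and 100% = DMSO wells without ATP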
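Assay system – parental CHO cells · Reagent – ATP stimulus · Detection – intracellular calcium via Fluo-8 no-wash fluorescent dye · Evaluation – percent inhibition of ATP-evoked calcium rise, normalized to controls · Controls – ATP wells versus no-ATP DMSO wells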
Numbers without * were called inactive.

Screening Cc1c(C=C2C(=O)NC(=O)NC2=O)c(=O)n(-c2ccccc2)n1C returned OX1R antag-1 12.6, TAAR1 antagonist 2.2, GalR3 antagonist -1.1, TAAR1 ag 2.9, OX1R antag-2 -3.7 and CHO parental Ca -4.9.
C[C@H]1CC[C@@H]2[C@@H](C)[C@H]3[C@H](C[C@H]4[C@@H]5CC=C6C[C@@H](O[C@@H]7O[C@H](CO)[C@H](O)[C@H](O[C@@H]8O[C@H](CO)[C@@H](O)[C@H](O)[C@H]8O)[C@H]7O[C@@H]7O[C@@H](C)[C@H](O)[C@@H](O)[C@H]7O)CC[C@]6(C)[C@H]5CC[C@]34C)N2C1 was read as OX1R antag-1 5.4, TAAR1 antagonist -1.3, GalR3 antagonist -6.2, TAAR1 ag 1.6, OX1R antag-2 5.4 and CHO parental Ca -9.9.
FC(F)(F)c1ccc(CN2CCNCC2)cc1 was read as OX1R antag-1 5.7, TAAR1 antagonist -9.9, GalR3 antagonist -3.5, TAAR1 ag 2.2, OX1R antag-2 -8.8 and CHO parental Ca -9.4.
Screening COC(=O)C1=C(c2ccc(F)cc2OCc2ccccc2)C[C@@H]2CC[C@H]1N2C(=O)NCc1ccc(F)cc1 returned OX1R antag-1 13.0, TAAR1 antagonist 42.4, GalR3 antagonist -9.5, TAAR1 ag 8.8, OX1R antag-2 -3.2 and CHO parental Ca -24.1.
O=C(c1ccc(Cl)cc1)C12CN3CN(CN(C3)C1)C2 was read as OX1R antag-1 18.5, TAAR1 antagonist 3.3, GalR3 antagonist -0.8, TAAR1 ag -1.8, OX1R antag-2 -6.6 and CHO parental Ca -4.5.
`CCN(CC)c1ccc(CNCCc2ccccc2F)cc1` gave OX1R antag-1 1.9, TAAR1 antagonist -3.6, GalR3 antagonist -6.6, TAAR1 ag 39.8*, OX1R antag-2 -15.9 and CHO parental Ca -6.0.
Screening COC(=O)C(O)(c1ccc(N(C)C(=O)c2cccs2)cc1)C(F)(F)F (stereo unspecified) returned OX1R antag-1 19.1, TAAR1 antagonist 7.0, GalR3 antagonist -4.7, TAAR1 ag 5.6, OX1R antag-2 1.4 and CHO parental Ca 10.9.
For Cn1c(O)c(/C=N/NC(=O)c2ccncc2)c(=O)n(C)c1=S the results were OX1R antag-1 19.6, TAAR1 antagonist 5.5, GalR3 antagonist -0.4, TAAR1 ag -0.3, OX1R antag-2 -2.3 and CHO parental Ca -20.2.
For CN1C(=O)C(c2ccc([N+](=O)[O-])cc2[N+](=O)[O-])C(=O)N(C)C1=O the results were OX1R antag-1 43.9*, TAAR1 antagonist 6.3, GalR3 antagonist -8.7, TAAR1 ag 6.3, OX1R antag-2 -13.2 and CHO parental Ca -1.3.
For Cc1cccc(N2C(=O)NC(=O)/C(=C\C=C\c3ccco3)C2=O)c1 the results were OX1R antag-1 18.7, TAAR1 antagonist 21.6, GalR3 antagonist -3.0, TAAR1 ag 43.8*, OX1R antag-2 -10.4 and CHO parental Ca -5.0.
Screening Cc1cccc(C)c1-n1nnnc1C(c1cccc2ccccc12)N1CCC2(CC1)C(=O)NCN2c1ccccc1 (stereo unspecified) returned TAAR1 antagonist -22.7, GalR3 antagonist -6.0 and TAAR1 ag 1.2.
`CCCCCSc1cc(OC)c(CCN)cc1OC` gave OX1R antag-1 2.2, TAAR1 antagonist 1.9, GalR3 antagonist -10.0, TAAR1 ag 40.5*, OX1R antag-2 -11.3 and CHO parental Ca -5.9.
`CCOC(=O)c1cc2c(cn1)[nH]c1ccccc12` gave OX1R antag-1 64.2*, TAAR1 antagonist -24.0, GalR3 antagonist 0.0, TAAR1 ag 1.6, OX1R antag-2 8.3 and CHO parental Ca -3.6.
COc1ccc(OC)c(NP(=O)(Oc2ccccc2)Oc2ccccc2)c1 was read as TAAR1 antagonist -8.7, GalR3 antagonist 3.6 and TAAR1 ag 0.3.
For CCN(CC)S(=O)(=O)c1cc(NC(=O)C(C)N2CC=C(c3ccccc3)CC2)ccc1C (stereo unspecified) the results were OX1R antag-1 11.2, TAAR1 antagonist 4.0, GalR3 antagonist -5.4, TAAR1 ag 0.2, OX1R antag-2 -31.4 and CHO parental Ca 43.1*.
`CC(=O)Nc1ccccc1C(=O)OCc1ccc(C(=O)c2ccccc2)cc1` gave OX1R antag-1 19.8, TAAR1 antagonist 37.8, GalR3 antagonist -6.6, TAAR1 ag 7.5, OX1R antag-2 23.6 and CHO parental Ca 13.2.
For CCN1C(=O)C(=Cc2ccc(N3CCOCC3)o2)C(=O)N(CC)C1=S the results were OX1R antag-1 9.1, TAAR1 antagonist -2.0, GalR3 antagonist 0.7, TAAR1 ag 40.0*, OX1R antag-2 6.2 and CHO parental Ca 4.3.
`O=[N+]([O-])c1ccc(O)c([N+](=O)[O-])c1` gave OX1R antag-1 68.9*, TAAR1 antagonist -27.1, TAAR1 ag 4.5, OX1R antag-2 2.9 and CHO parental Ca -1.7.
`Cc1nc2cc(C(F)(F)F)ccc2n1C1CCN(Cc2nnnn2Cc2cccs2)CC1` gave OX1R antag-1 -1.0, TAAR1 antagonist 30.6, GalR3 antagonist -5.6, TAAR1 ag 28.1, OX1R antag-2 43.4* and CHO parental Ca 61.3*.
For O=[N+]([O-])c1ccc(Cl)c([N+](=O)[O-])c1 the results were OX1R antag-1 47.7*, TAAR1 antagonist -5.8, TAAR1 ag 1.2, OX1R antag-2 11.7 and CHO parental Ca -0.3.
C[C@@H]1O[C@@H](O[C@H]2C[C@@H](O)[C@]3(CO)[C@@H]4C(CC[C@]3(O)C2)[C@@]2(O)CC[C@H](C3COC(=O)C3)[C@@]2(C)C[C@H]4O)[C@H](O)[C@H](O)[C@H]1O (stereo partly specified) was read as OX1R antag-1 4.6, TAAR1 antagonist -7.8, GalR3 antagonist 15.9*, TAAR1 ag -0.3, OX1R antag-2 -3.7 and CHO parental Ca -5.8.
`CN(C)c1ccc(/C=C/[N+](=O)[O-])cc1` gave OX1R antag-1 58.3*, TAAR1 antagonist 2.4, GalR3 antagonist 4.5, TAAR1 ag 40.1*, OX1R antag-2 14.3 and CHO parental Ca 5.8.
Screening O=C(CN1CC(c2ccccc2)CC1=O)Nc1ccc(F)cc1 (stereo unspecified) returned OX1R antag-1 16.6, TAAR1 antagonist 26.4, GalR3 antagonist -2.6, TAAR1 ag 0.6, OX1R antag-2 -30.4 and CHO parental Ca 1.9.
Screening Cc1cccc(N2C(=O)NC(=O)/C(=C\c3cccn3-c3ccc(Cl)cc3)C2=O)c1 returned OX1R antag-1 8.7, TAAR1 antagonist 36.6, GalR3 antagonist -0.1, TAAR1 ag 56.2*, OX1R antag-2 -16.4 and CHO parental Ca -8.2.
Screening CN1CCN(c2c(F)cc([N+](=O)[O-])c(N)c2Br)CC1 returned OX1R antag-1 51.9*, TAAR1 antagonist 4.9, GalR3 antagonist -4.4, TAAR1 ag 0.5, OX1R antag-2 -4.8 and CHO parental Ca -9.5.
